Assay outcomes from PubChem BioAssay.
MC4R ag barr = activates human MC4R beta-arrestin recruitment | U2OS MC4R beta-arrestin complementation, luminescence; percent of melanotan II response, DMSO zero | AID 540308 | P32245 | 360,000 compounds, 0.98% hits | activation, % at 8.9 µM;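 active = activation above a per-plate cutoff, the mean activation of sample wells on that plate plus 3 SD, cut at about 8% in these data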
Target sequence (P32245 whole entry, looked up): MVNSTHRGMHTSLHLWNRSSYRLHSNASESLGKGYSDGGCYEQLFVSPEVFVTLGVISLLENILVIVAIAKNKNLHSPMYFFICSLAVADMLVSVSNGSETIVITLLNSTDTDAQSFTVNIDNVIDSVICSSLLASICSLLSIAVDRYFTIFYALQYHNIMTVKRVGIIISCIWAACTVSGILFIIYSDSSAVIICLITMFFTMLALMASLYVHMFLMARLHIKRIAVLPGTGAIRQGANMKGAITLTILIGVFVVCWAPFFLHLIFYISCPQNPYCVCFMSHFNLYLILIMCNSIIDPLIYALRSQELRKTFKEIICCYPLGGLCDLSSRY
TLR4 MyD88 comp = inhibitors of human TLR4-MyD88 binding; HeLa CL3-4 TLR4/MyD88 BLA complementation, FRET ratio; inhibition, % at 8.4 µM; 200,000 compounds, 0.18% hits; in the data active = inhibition above about 25%;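 note: 0% = vehicle and 100% = reference inhibitor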
TLR9-MyD88 block = blocks human TLR9 binding to MyD88; Q9NR96+Q99836; CHO BLA complementation TLR9-MyD88, CCF4 FRET ratio; inhibition, % at 4.98 µM; 340,000 compounds, 0.21% hits;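 active = inhibition above the mean over all tested compounds plus 3 SD, cut at about 21% in these data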;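 note: 0% = DMSO only wells and 100% = clavulanate BLA inhibitor control wells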
MC4R antag cAMP = blocks human MC4R cAMP signaling. P32245. MC4R-expressing cells, MTII-stimulated cAMP, LANCE TR-FRET. inhibition, % at 6.5 µM. 360,000 compounds, 0.48% hits. AID 540295;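 active = inhibition above its plate's cutoff, the mean of tested wells on that plate plus 3 SD, cut at about 29% in these data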;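 note: 0% = Melanotan II alone and 100% = Melanotan II plus saturating MCL0020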
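Assay system: human MC4R-expressing U2OS cells; reagent: Melanotan II stimulation of cells; dosing: 6.5 µM single dose; timing: compound 30 min, challenge 1 h, detection 1 h; signal: TR-FRET cAMP assay; replicates: one well per compound, no replicates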
NTR1 ag = agonists of human neurotensin receptor NTR1 | NTR1-U2OS beta-arrestin-GFP spot imaging, agonist mode | activation, % at 20 µM | 330,000 compounds, 0.17% hits | AID 493036;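 active = activation at or above 40% of the spot to cytoplasm intensity ratio, with at least 20 cells analyzed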;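 note: 0% = DMSO without peptide and 100% = 100 nM NTR1 peptide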
NOD2-RIPK2 inh = NOD2-RIPK2 protein interaction inhibition; CHO BLA complementation NOD2-RIPK2, CCF4 ratio; inhibition, % at 4.98 µM; 360,000 compounds, 0.38% hits; AID 624267; O43353; in the data active = inhibition above about 21%;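 note: 0% = vehicle only and 100% = reference blocker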
TLR4-MyD88 conf = TLR4-MyD88 interaction inhibition confirmed; shares compounds with TLR4 MyD88 comp; HeLa CL3-4 BLA complementation, CCF4 FRET ratio; inhibition, % at 8.4 µM; 350 compounds, 50% hits; AID 941;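 active = mean inhibition across three repeat runs above about 25% carried over from the earlier screen, limit read from the data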;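 note: plate controls were DMSO only for no effect and clavulanic acid blocking BLA at full dose for full effect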
BLA inhibitor ct = beta-lactamase inhibition flagged in TLR4-MyD88 counter-screen; shares compounds with TLR4 MyD88 comp; 350 compounds, 63% hits; inhibition, % at 8.4 µM; HeLa BLA reporter, CCF4 FRET ratio; AID 1237;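 active = mean inhibition over three repeats above about 26% taken from the earlier screen, limit read from the data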;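 note: HeLa cells stably expressing beta-lactamase reporter as counterscreen for TLR4-MyD88 inhibitors; 0% = DMSO and 100% = clavulanic acid full inhibition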
* hit, by the source's call; / = not tested or not shown. A selection: hits, their analogues and other compounds. The true share with any hit is near 1.9%.

SMILES	MC4R ag barr	TLR4 MyD88 comp	TLR9-MyD88 block	MC4R antag cAMP	NTR1 ag	NOD2-RIPK2 inh	others
O=C(NC1CCCCC1)N1Cc2cc(N3CCOCC3)ccc2-n2nncc2C1	/	/	/	/	/	-20.1
CCC1([N+](=O)[O-])COP(=O)(NCc2cccnc2)OC1 (stereo unspecified)	-1.3	/	-9.1	1.8	/	10.3
CCOC(=O)CNC(=O)N1Cc2cc(-c3ccc(OC)cc3)ccc2-n2nncc2C1	/	/	/	/	/	11.1
CC1=C(N2CC2)C(=O)C(CO)=C(N2CC2)C1=O	-8.3	/	-20.4	-13.9	/	-12.1
C[C@@H]1O[C@@H](O[C@H]2C[C@@H](O)[C@]3(CO)[C@H]4[C@H](O)C[C@]5(C)[C@@H](C6COC(=O)C6)CC[C@]5(O)[C@@H]4CC[C@]3(O)C2)[C@H](O)[C@H](O)[C@H]1O (stereo partly specified)	23.9*	-3.1	2.4	6.3	0.9	-10.6
CC(=O)OC1CC(OC2C(O)CC(OC3C(O)CC(OC4CCC5(C)C(CCC6C5CCC5(C)C(C7=CC(=O)OC7)CCC65O)C4)OC3C)OC2C)OC(C)C1OC1OC(CO)C(O)C(O)C1O (stereo unspecified)	33.0*	/	-0.9	-4.7	/	-17.3
CCOP(=O)(OCC)C(NC(=O)c1ccccc1)C(Cl)(Cl)Cl (stereo unspecified)	-1.4	-14.8	-2.2	0.3	0.9	4.6
COC(=O)C1=C(c2ccc(OCc3ccccc3)cc2)C[C@@H]2CC[C@H]1N2C	0.1	/	5.8	10.2	/	-4.5
CCCCOc1ccc(CCN)cc1Cl	8.3*	2.8	12.7	5.3	0.3	-9.9
O=C1NC(=O)N(Cc2ccco2)C(=O)/C1=C/c1ccc(-c2cccc([N+](=O)[O-])c2)o1	-0.6	-1.6	6.3	31.0*	58.0*	5.7
C[C@@H]1O[C@@H](O[C@@H]2C=C3CCC4C(CC[C@]5(C)[C@@H](c6ccc(=O)oc6)CC[C@]45O)[C@@]3(C)CC2)[C@H](O)[C@H](O)[C@H]1O (stereo partly specified)	25.3*	/	13.7	3.2	-1.1	-19.6
COC(=O)C1=C(c2cccc(OCc3ccccc3)c2)C[C@@H]2CC[C@H]1N2C(=O)NCc1ccc(N(C)C)cc1	-1.2	/	-0.8	13.1	0.6	-2.2
COc1ccc(C(=O)O)cc1OC	-0.6	/	-0.4	-0.3	/	4.3
O=C1NC(=O)N(Cc2ccccc2)C(=O)/C1=C/c1cnn(-c2ccccc2)c1	/	5.7	/	/	46.9*	/
Cc1cc(C)cc(N2C(=O)NC(=O)/C(=C\c3cccn3-c3ccc(Cl)cc3)C2=O)c1	3.6	3.1	1.8	5.2	49.7*	-1.8
CCn1c(O)c(C=Nc2ccc(N3CCOCC3)cc2)c(=O)n(CC)c1=S	1.4	43.7*	15.8	7.3	4.0	9.9	TLR4-MyD88 conf=49.8*;BLA inhibitor ct=68.7*
O=C1NC(=O)C(Cc2ccccc2)(Cc2ccccc2)C(=O)N1Cc1ccccc1	7.6	/	-10.8	18.7	/	-7.4
CCCC(=O)NC(Oc1ccc(OC)cc1)C(Cl)(Cl)Cl (stereo unspecified)	-0.7	5.5	7.6	2.2	-3.3	12.4
COC1=CC=C2[C@H]3Cc4ccc(OC)c5c4[C@@]2(CCN3C)[C@H]1O5	1.5	/	-12.6	11.3	0.2	-4.6
C[C@@H]1O[C@@H](O[C@@H]2C=C3CC[C@@H]4C(CC[C@]5(C)[C@@H](c6ccc(=O)oc6)CC[C@]45O)[C@@]3(C)CC2)[C@H](O)[C@H](O)[C@H]1O (stereo partly specified)	37.7*	/	-11.6	10.7	-1.3	-10.2
CC(C)CC(=O)NC(Oc1ccc(Cl)cc1)C(Cl)(Cl)Cl (stereo unspecified)	8.5*	-3.4	-6.3	11.8	1.1	-4.3
C=CCN1C(=O)NC(=O)/C(=C\c2ccc(-c3ccccc3[N+](=O)[O-])o2)C1=O	0.2	0.5	17.4	12.6	14.7	-22.3
CC(O)(CS(=O)(=O)c1cccc(C(F)(F)F)c1)C(=O)Nc1cccc(C(F)(F)F)c1 (stereo unspecified)	10.0*	3.4	-7.6	4.3	3.4	-17.8
O=C1NC(=S)NC(=O)C1=Cc1cccn1-c1ccc(O)cc1	-2.9	12.1	-2.6	28.1	/	-9.7
CCn1c(O)c(C=Nc2ccc(N3CCOCC3)c(Br)c2)c(=O)n(CC)c1=S	-0.8	-3.1	5.5	3.4	-3.6	3.6
SMILES	MC4R ag barr	TLR4 MyD88 comp	TLR9-MyD88 block	MC4R antag cAMP	NTR1 ag	NOD2-RIPK2 inh	others
CN(C)c1ccc(C(=O)N/N=C/C23CC[C@@H](O)CC2(O)CC[C@@H]2[C@@H]3CCC3(C)C(C4=CC(=O)OC4)CCC23O)cc1 (stereo partly specified)	13.8*	/	6.8	-7.0	-1.7	-5.6
CCOc1cccc(CNCCc2c(C)[nH]c3ccc(OC(F)(F)F)cc23)c1O	16.9*	/	-1.8	8.5	35.7	14.2
Cn1cccc1/C=C1/C(=O)NC(=O)N(C(C)(C)C)C1=O	-1.8	/	4.5	-16.1	2.1	12.1
CC(=O)C1CCC2(O)C3CCC4=CC(=O)CCC4(C)C3CCC12C (stereo unspecified)	2.2	/	-7.0	1.5	/	-3.0
O=C(O)c1cc[c]([Hg][Cl])cc1	-2.1	/	3.0	70.2*	0.4	2.6
CC1OC(OC2CC(O)C3(CO)C4C(O)CC5(C)C(C6=CC(=O)OC6)CCC5(O)C4CCC3(O)C2)C(O)C(O)C1O (stereo unspecified)	16.1*	/	11.1	13.1	/	6.8
CC(C)Oc1ccc(CCN)cc1Cl	0.1	12.8	6.0	-0.8	-0.8	-0.3
CC=C(CC)C1(CCC)C(=O)NC(=S)NC1=O	-2.2	/	-4.3	1.2	/	6.2
Cc1ccc(/C=C2\C(=O)NC(=S)N(c3ccc(F)cc3)C2=O)s1	-1.1	26.1*	-11.8	16.8	15.4	0.0	TLR4-MyD88 conf=18.9;BLA inhibitor ct=-16.3
CCOP(=O)(OCC)C(c1ccccc1)N(C)C=O (stereo unspecified)	0.1	-6.1	-4.9	12.1	0.7	58.4*
Cc1[nH]c2ccc(OC(F)(F)F)cc2c1CCNCc1cccc([N+](=O)[O-])c1	2.3	/	1.9	-8.1	8.9	-1.9
CC(=O)OC1CC[C@]2(C#N)[C@H]3CC[C@]4(C)[C@H](C5C=CC(=O)O5)CCC4(O)C3CCC2(O)C1 (stereo partly specified)	14.3*	/	-3.4	14.7	-0.4	5.5
